{"source": "ChEMBL document CHEMBL3399931", "about": "“Reversible and irreversible small molecule inhibitors of monoamine oxidase B (MAO-B) investigated by biophysical techniques” (Bioorg Med Chem, 2015)", "key": {"[1]": {"target": "T1, Amine oxidase [flavin-containing] B (Homo sapiens, UniProt P27338)", "T1 sequence (P27338 whole entry)": "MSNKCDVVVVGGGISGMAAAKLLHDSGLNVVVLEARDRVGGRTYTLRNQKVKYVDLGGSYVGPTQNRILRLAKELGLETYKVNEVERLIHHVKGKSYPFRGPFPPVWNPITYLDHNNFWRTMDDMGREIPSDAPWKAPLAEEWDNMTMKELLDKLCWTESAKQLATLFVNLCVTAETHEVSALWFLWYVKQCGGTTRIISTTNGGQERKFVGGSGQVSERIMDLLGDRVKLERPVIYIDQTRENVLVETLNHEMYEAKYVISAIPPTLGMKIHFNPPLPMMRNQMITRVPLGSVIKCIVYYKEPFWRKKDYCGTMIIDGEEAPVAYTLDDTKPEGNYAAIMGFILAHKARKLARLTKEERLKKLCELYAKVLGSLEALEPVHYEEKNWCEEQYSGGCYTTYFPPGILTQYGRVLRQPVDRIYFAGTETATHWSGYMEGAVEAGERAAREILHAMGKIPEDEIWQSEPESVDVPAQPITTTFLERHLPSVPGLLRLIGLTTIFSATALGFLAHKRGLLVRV", "assay": "Inhibition of human recombinant soluble MAO-B assessed as change in melting temperature at 100 uM after 20 mins by SYPRO orange staining-based fluorescence assay", "procedure,_shortened": "(§1)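 It was preincubated with serial compound dilutions (0.5–10 µM or 1.7–100 µM) for 20 min at 4 °C in 10% DMSO. 1x SYPRO orange was then added and samples ramped 25–80 °C at 1 °C/s. Boltzmann Tm was taken from the ~50–70 °C region, and ΔTm = Tm(compound) − Tm(DMSO only).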"}, "[2]": {"target": "T1, Amine oxidase [flavin-containing] B", "assay": "Inhibition of human recombinant soluble MAO-B expressed in Pichia pastoris incubated for 30 mins prior to substrate addition measured after 60 mins by MAO-Glo assay"}, "[3]": {"target": "T1, Amine oxidase [flavin-containing] B", "assay": "Inhibition of human recombinant soluble MAO-B assessed as thermal shift after 20 mins by SYPRO orange staining-based fluorescence assay", "procedure,_shortened": "as §1"}, "[4]": {"target": "T1, Amine oxidase [flavin-containing] B", "assay": "Inhibition of human recombinant microsomal MAO-B expressed in Pichia pastoris incubated for 30 mins prior to substrate addition measured after 60 mins by MAO-Glo assay"}, "[5]": {"target": "T2, Amine oxidase [flavin-containing] B (Rattus norvegicus, UniProt P19643)", "T2 sequence (P19643 whole entry)": "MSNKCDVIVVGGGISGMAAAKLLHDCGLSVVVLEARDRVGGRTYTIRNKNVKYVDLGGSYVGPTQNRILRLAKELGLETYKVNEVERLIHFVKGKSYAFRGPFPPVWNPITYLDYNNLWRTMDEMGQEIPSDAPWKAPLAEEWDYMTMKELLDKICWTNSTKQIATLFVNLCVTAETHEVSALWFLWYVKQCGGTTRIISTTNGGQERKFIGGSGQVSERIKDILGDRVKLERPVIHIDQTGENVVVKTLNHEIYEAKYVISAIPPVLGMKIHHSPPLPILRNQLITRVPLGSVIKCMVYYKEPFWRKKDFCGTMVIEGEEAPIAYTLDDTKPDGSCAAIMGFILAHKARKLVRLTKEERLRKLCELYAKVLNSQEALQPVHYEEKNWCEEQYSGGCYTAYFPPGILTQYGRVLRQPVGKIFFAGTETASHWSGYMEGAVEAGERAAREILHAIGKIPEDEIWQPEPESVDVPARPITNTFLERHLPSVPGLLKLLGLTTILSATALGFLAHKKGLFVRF", "assay": "Reversible inhibition of MAO-B in rat whole brain homogenate assessed as recovered activity at 100 times IC50 incubated for 60 mins followed by 6 washes by Amplex Red assay", "assay_type": "tissue-based", "design": "scale not given: the % may be the effect or the level left", "conditions": "1 h; call rule not given here"}, "[6]": {"target": "T2, Amine oxidase [flavin-containing] B", "assay": "Reversible inhibition of MAO-B in rat whole brain homogenate assessed as recovered activity at 100 times IC50 incubated for 60 mins followed by 3 washes by Amplex Red assay", "assay_type": "tissue-based", "design": "scale not given: the % may be the effect or the level left", "conditions": "1 h"}, "[7]": {"target": "T1, Amine oxidase [flavin-containing] B", "assay": "Inhibition of human recombinant soluble MAO-B assessed as change in melting temperature at 10 uM after 20 mins by SYPRO orange staining-based fluorescence assay"}, "[8]": {"target": "T2, Amine oxidase [flavin-containing] B", "assay": "Inhibition of MAO-B in rat whole brain homogenate", "assay_type": "tissue-based", "procedure,_shortened": "(§2)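 Insoluble fraction of rat brain lysate was assayed with the non-selective MAO-Glo substrate. Dose–response curves were run against a matrix of fixed concentrations of an MAO-A-selective inhibitor (0.06–200 nM) and an MAO-B-selective inhibitor (0.05–50,000 nM), so that each isoform's contribution could be separated.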"}, "[9]": {"target": "T3, Amine oxidase [flavin-containing] A (Rattus norvegicus, UniProt P21396)", "T3 sequence (P21396 whole entry)": "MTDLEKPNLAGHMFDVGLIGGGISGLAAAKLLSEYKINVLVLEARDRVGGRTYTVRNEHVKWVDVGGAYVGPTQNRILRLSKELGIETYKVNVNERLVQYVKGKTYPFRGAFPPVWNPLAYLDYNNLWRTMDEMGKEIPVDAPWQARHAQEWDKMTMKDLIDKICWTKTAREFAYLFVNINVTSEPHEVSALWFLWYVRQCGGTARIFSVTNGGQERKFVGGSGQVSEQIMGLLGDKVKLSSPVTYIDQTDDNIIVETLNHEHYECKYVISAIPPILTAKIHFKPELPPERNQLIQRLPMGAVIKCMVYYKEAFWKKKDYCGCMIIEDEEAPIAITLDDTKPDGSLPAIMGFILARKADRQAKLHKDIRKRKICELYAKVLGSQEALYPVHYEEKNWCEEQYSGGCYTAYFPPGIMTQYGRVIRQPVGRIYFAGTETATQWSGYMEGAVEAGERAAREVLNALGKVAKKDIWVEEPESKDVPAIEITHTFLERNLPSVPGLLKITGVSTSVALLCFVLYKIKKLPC", "assay": "Inhibition of MAO-A in rat whole brain homogenate", "assay_type": "tissue-based", "procedure,_shortened": "as §2"}}, "data": [{"compound": "Cn1c(=O)c2c(nc(/C=C/c3cccc(Cl)c3)n2C)n(C)c1=O", "values": [{"measurement": "Activity", "setting": "[1]", "result": "Not Active"}]}, {"compound": "NCCNC(=O)c1ccc(Cl)cc1", "values": [{"measurement": "Ki", "setting": "[2]", "result": 32.2, "unit": "nM"}, {"measurement": "EC50", "setting": "[3]", "result": 29000, "unit": "nM"}, {"measurement": "Ki", "setting": "[4]", "result": 997, "unit": "nM"}, {"measurement": "deltaTm", "setting": "[1]", "result": 4.5, "unit": "°C"}]}, {"compound": "N[C@@H]1C[C@H]1c1ccccc1.N[C@H]1C[C@@H]1c1ccccc1", "note": "(relative stereo) [TRANYLCYPROMINE]", "values": [{"measurement": "Activity", "setting": "[1]", "result": "Not Active"}]}, {"compound": "NCCNC(=O)c1ccc(Cl)cn1", "note": "[LAZABEMIDE]", "values": [{"measurement": "Activity", "setting": "[5]", "result": 100, "unit": "%"}, {"measurement": "Activity", "setting": "[6]", "result": 74, "unit": "%"}, {"measurement": "deltaTm", "setting": "[1]", "result": 7, "unit": "°C"}]}, {"compound": "C#CCN(C)Cc1ccccc1", "note": "[PARGYLINE]", "values": [{"measurement": "deltaTm", "setting": "[7]", "result": 12.3, "unit": "°C"}]}, {"compound": "CCc1ccc(CCOc2ccc(CC3SC(=O)NC3=O)cc2)nc1", "note": "(stereo unspecified) [PIOGLITAZONE]", "values": [{"measurement": "deltaTm", "setting": "[1]", "result": 2.5, "unit": "°C"}]}, {"compound": "C#CCN[C@@H]1CCc2ccccc21", "note": "[RASAGILINE]", "values": [{"measurement": "deltaTm", "setting": "[7]", "result": 14.6, "unit": "°C"}]}, {"compound": "C[C@H](NCc1ccc(OCc2cccc(F)c2)cc1)C(N)=O", "note": "[SAFINAMIDE]", "values": [{"measurement": "Activity", "setting": "[5]", "result": 100, "unit": "%"}, {"measurement": "Activity", "setting": "[6]", "result": 31, "unit": "%"}]}, {"compound": "C#CCN(C)[C@H](C)Cc1ccccc1", "note": "[SELEGILINE]", "values": [{"measurement": "INH", "setting": "[8]", "result": "< 200", "unit": "nM"}, {"measurement": "INH", "setting": "[9]", "result": 781, "unit": "nM"}]}]}
